From ChEMBL document CHEMBL1122233, “Antihypertensive 9-substituted 1-oxa-4,9-diazaspiro[5.5]undecan-3-ones” (J Med Chem, 1983)

How the values were obtained:
Rattus norvegicus [1] = assay: Percentage fall in systolic blood pressure after 4 hr at 25 mg/kg given perorally; type: functional, organism-based; parameters: dose 25 mg/kg; settings: Artery
Method in brief: (§1)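 Male Okamoto-Aoki spontaneously hypertensive rats, trained, in groups of four matched for mean systolic pressure; five treated groups and one vehicle control run concurrently. Oral dosing in water (solution or suspension, 0.1 mL/10 g) on two consecutive mornings. On day 2, rats were restrained at 30.0 ± 1.0 °C and tail-cuff systolic pressure recorded at 1–4 h; percent fall versus control, 1-tail t test, p ≤ 0.05.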

Rattus norvegicus [2] = assay: Percentage fall in systolic blood pressure after 4 hours at 6.25 mg/kg given perorally; type: functional, Artery; settings: route oral
Method in brief: (§2)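 Male Okamoto-Aoki SHR, four per group, with a concurrent vehicle control group. Oral dosing in water (0.1 mL/10 g) on two consecutive mornings. After the day-2 dose, rats were restrained in a 30 °C chamber. Tail-cuff systolic pressure was taken at 1-4 h from four traces per rat. Result is % decrease versus control mean, by 1-tailed t test, p ≤ 0.05.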

Rattus norvegicus [3] = assay: Percentage fall in systolic blood pressure after 3 hours at 50 mg/kg given perorally; type: functional, Artery; settings: route oral; method in brief: as §2
Rattus norvegicus [4] = assay: Percentage fall in systolic blood pressure after 2 hours at 50 mg/kg given perorally; type: functional, Artery; settings: route oral; method in brief: as §2
Rattus norvegicus [5] = assay: Percentage fall in systolic blood pressure after 2 hours at 12.5 mg/kg given perorally; type: functional, Artery; settings: route oral; method in brief: as §2
[6] = biological target: T1, Adrenergic receptor alpha-1 (Rattus norvegicus, UniProt P15823+P23944+P43140); assay: Affinity for alpha-1 adrenoceptor of rat cerebral cortex was determined by ligand binding using [3H]prazosin.; type: tissue-based
T1 sequence (P15823 whole entry): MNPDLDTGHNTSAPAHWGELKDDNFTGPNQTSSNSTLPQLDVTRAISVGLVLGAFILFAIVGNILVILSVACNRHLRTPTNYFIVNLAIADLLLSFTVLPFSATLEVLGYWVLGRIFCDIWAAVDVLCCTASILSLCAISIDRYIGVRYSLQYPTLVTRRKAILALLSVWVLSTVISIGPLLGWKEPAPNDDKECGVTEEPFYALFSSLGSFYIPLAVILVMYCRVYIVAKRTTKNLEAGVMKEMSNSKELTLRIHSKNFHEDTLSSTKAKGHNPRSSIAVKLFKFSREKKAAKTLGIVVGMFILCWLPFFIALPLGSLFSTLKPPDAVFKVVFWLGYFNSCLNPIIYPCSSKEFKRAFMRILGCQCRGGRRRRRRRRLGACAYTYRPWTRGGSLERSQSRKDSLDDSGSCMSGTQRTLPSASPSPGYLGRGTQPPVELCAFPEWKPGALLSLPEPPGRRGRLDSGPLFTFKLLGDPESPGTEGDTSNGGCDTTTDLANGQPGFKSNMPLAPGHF
T1 sequence (P23944 whole entry): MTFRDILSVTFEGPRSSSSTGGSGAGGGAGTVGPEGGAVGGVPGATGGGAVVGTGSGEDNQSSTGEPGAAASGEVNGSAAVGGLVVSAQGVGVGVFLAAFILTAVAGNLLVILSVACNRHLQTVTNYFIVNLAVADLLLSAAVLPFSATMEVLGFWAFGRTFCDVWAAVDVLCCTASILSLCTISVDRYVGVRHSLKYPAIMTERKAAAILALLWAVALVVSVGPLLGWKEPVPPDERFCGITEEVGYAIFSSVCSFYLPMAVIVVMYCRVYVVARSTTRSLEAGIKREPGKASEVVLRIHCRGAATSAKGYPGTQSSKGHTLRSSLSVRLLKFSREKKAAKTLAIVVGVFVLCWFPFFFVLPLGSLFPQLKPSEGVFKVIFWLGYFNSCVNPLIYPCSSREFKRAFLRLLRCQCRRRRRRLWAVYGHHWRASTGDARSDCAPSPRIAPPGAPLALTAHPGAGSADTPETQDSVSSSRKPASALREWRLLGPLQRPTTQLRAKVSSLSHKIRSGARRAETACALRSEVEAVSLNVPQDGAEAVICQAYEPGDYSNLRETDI
T1 sequence (P43140 whole entry): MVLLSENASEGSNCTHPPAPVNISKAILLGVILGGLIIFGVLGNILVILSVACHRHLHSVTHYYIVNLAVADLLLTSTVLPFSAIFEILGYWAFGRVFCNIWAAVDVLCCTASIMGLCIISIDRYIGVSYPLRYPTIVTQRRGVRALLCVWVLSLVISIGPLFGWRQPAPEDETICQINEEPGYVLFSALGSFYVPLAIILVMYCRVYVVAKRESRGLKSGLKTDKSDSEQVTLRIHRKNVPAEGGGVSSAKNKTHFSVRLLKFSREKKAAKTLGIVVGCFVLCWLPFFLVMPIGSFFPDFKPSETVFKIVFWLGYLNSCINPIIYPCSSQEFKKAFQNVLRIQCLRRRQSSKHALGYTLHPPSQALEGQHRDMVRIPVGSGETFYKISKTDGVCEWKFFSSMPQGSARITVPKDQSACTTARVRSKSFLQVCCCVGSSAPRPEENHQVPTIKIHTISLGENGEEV
Method in brief: (§3)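 Washed rat cerebral cortex membranes (homogenised in 50 mM Tris-HCl pH 7.8, pelleted at 48000g, washed 3 times) at 2.5 mg/mL protein. […] Ice-cold buffer stop, then filtration. Nonspecific binding defined with 200 μmol norepinephrine. KI from IC50 by Cheng-Prusoff, given as negative log.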

Rattus norvegicus [7] = assay: Percentage fall in systolic blood pressure after 3 hours at 12.5 mg/kg given perorally; type: functional, Artery; settings: route oral; method in brief: as §2
Rattus norvegicus [8] = assay: Percentage fall in systolic blood pressure after 3 hours at 6.25 mg/kg given perorally; type: functional, Artery; settings: route oral; method in brief: as §2
Rattus norvegicus [9] = assay: Percentage fall in systolic blood pressure after 1 hr at 6.25 mg/kg given perorally; type: functional, Artery; settings: route oral; method in brief: as §2
Rattus norvegicus [10] = assay: Percentage fall in systolic blood pressure after 4 hours at 12.5 mg/kg given perorally; type: functional, Artery; settings: route oral; method in brief: as §2
[11] = biological target: T2, Adrenergic receptor alpha-2 (Rattus norvegicus, UniProt P22086+P19328+P22909); assay: Affinity for alpha-2 adrenergic receptor of rat cerebral cortex was determined by ligand binding using [3H]yohimbine.; type: tissue-based; method in brief: as §3
T2 sequence (P22086 whole entry): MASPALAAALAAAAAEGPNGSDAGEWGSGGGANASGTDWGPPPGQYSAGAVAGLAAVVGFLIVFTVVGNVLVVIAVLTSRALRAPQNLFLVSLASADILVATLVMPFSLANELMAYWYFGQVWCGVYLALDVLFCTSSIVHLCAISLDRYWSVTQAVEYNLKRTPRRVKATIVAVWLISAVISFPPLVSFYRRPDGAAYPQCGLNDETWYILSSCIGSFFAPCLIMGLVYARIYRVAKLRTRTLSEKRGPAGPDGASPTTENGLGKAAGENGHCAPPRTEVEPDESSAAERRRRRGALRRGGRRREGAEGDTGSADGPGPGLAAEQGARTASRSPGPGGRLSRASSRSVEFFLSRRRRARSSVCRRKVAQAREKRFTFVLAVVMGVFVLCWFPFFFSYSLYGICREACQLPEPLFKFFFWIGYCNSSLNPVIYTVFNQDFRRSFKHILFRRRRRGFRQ
T2 sequence (P19328 whole entry): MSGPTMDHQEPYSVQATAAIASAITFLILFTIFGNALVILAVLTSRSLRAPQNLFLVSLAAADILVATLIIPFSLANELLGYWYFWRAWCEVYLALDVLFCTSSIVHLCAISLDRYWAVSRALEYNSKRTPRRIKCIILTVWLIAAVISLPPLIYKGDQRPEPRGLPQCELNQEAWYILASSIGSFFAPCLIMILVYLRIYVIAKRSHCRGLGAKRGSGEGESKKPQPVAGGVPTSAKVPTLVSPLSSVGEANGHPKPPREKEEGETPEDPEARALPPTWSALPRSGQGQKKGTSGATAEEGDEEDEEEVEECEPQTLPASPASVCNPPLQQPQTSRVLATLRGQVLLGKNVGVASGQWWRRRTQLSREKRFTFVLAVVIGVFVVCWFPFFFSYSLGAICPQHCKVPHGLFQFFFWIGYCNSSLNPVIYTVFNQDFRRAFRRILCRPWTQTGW
T2 sequence (P22909 whole entry): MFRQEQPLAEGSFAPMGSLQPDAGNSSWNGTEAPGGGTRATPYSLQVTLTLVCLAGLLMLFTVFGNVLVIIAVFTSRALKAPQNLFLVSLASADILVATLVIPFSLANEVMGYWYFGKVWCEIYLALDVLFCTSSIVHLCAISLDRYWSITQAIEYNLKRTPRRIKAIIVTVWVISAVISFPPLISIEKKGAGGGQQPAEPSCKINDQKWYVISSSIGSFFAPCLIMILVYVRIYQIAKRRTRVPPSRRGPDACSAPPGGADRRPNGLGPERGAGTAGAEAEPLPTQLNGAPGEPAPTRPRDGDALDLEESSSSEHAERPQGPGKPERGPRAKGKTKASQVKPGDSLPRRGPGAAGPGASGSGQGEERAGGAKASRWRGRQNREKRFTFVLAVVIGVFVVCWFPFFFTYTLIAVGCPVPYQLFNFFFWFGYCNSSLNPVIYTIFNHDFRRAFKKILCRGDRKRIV

Rattus norvegicus [12] = assay: Percentage fall in systolic blood pressure after 2 hours at 6.25 mg/kg given perorally; type: functional, Artery; settings: route oral; method in brief: as §2
Rattus norvegicus [13] = assay: Percentage fall in systolic blood pressure after 1 hr at 12.5 mg/kg given perorally; type: functional, Artery; settings: route oral; method in brief: as §2
Rattus norvegicus [14] = assay: Percentage fall in systolic blood pressure after 1 hr at 50 mg/kg given perorally; type: functional, Artery; settings: route oral; method in brief: as §2
Rattus norvegicus [15] = assay: Percentage fall in systolic blood pressure after 4 hours at 50 mg/kg given perorally; type: functional, Artery; settings: route oral; method in brief: as §2
Rattus norvegicus [16] = assay: Percentage fall in systolic blood pressure after 1 hours at 3.1 mg/kg given perorally; type: functional, Artery; settings: route oral; method in brief: as §1
Rattus norvegicus [17] = assay: Percentage fall in systolic blood pressure after 4 hours at 3.1 mg/kg given perorally; type: functional, organism-based; parameters: dose 3.1 mg/kg; settings: Artery; method in brief: as §1
Rattus norvegicus [18] = assay: Percentage fall in systolic blood pressure after 3 hours at 3.1 mg/kg given perorally; type: functional, organism-based; parameters: dose 3.1 mg/kg; settings: Artery; method in brief: as §1
Rattus norvegicus [19] = assay: Percentage fall in systolic blood pressure after 2 hours at 3.1 mg/kg given perorally; type: functional, Artery; settings: route oral; method in brief: as §1
Rattus norvegicus [20] = assay: Percentage fall in systolic blood pressure after 1 hours at 12.5 mg/kg given perorally; type: functional, Artery; settings: route oral; method in brief: as §1

| Structure (SMILES) | Decrease in SBP (Rattus norvegicus [1]) | Decrease in SBP (Rattus norvegicus [2]) | Decrease in SBP (Rattus norvegicus [3]) | Decrease in SBP (Rattus norvegicus [4]) | Decrease in SBP (Rattus norvegicus [5]) | -Log Ki [6] | Decrease in SBP (Rattus norvegicus [7]) | Decrease in SBP (Rattus norvegicus [8]) | Decrease in SBP (Rattus norvegicus [9]) | Decrease in SBP (Rattus norvegicus [10]) | -Log Ki [11] | Decrease in SBP (Rattus norvegicus [12]) | Decrease in SBP (Rattus norvegicus [13]) | Decrease in SBP (Rattus norvegicus [14]) | Decrease in SBP (Rattus norvegicus [15]) | Decrease in SBP (Rattus norvegicus [16]) | Decrease in SBP (Rattus norvegicus [17]) | Decrease in SBP (Rattus norvegicus [18]) | Decrease in SBP (Rattus norvegicus [19]) | Decrease in SBP (Rattus norvegicus [20]) |
| --- | --- | --- | --- | --- | --- | --- | --- | --- | --- | --- | --- | --- | --- | --- | --- | --- | --- | --- | --- | --- |
| CN1CC2(CCN(CC(O)C3COc4ccccc4O3)CC2)OCC1=O (stereo in doubt; 60) | Not significant |  |  |  |  |  |  |  |  |  |  |  |  |  |  |  |  |  |  |  |
| O=C1COC2(CCN(CCc3c[nH]c4ccccc34)CC2)CN1 |  | 19% | 48% | 48% | 41% | 7.41 | 29% | 20% | 28% | 26% | 6.2 | 30% | 39% | 53% | 41% |  |  |  |  |  |
| CN1CC2(CCN(CCCC(=O)c3ccc(F)cc3)CC2)OCC1=O |  |  |  |  | 37% |  | 25% |  |  | 19% |  |  |  |  |  | 26% | Not significant | Not significant | 27% | 46% |
